Screening results: PubChem BioAssay, The Scripps Research Institute Molecular Screening Center
OX1R antag-1: OX1R (human) antagonism | O43613 | OX1R-expressing cells, FRET antagonist read-out | inhibition, % at 6.6 µM | 1.8% of 330,000 active; in the data active means inhibition mostly above about 38%, no sharp cut-off; inactive means mostly below about 40%;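 further: 0% = agonist challenge alone and 100% = reference antagonist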
TAAR1 agonist: human TAAR1 agonism; 0.99% of 360,000 active; Q96RJ0; CHO RD-HGA16 TAAR1, Fluo-8 calcium fluorescence; vehicle wells 0%, saturating PEA agonist 100%; activation, % at 3 µM; AID 624467;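 active means activation above the mean activation of all test compounds in the run plus 3 SD, cut at about 38% in these data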
Target sequence (Q96RJ0 whole entry, looked up): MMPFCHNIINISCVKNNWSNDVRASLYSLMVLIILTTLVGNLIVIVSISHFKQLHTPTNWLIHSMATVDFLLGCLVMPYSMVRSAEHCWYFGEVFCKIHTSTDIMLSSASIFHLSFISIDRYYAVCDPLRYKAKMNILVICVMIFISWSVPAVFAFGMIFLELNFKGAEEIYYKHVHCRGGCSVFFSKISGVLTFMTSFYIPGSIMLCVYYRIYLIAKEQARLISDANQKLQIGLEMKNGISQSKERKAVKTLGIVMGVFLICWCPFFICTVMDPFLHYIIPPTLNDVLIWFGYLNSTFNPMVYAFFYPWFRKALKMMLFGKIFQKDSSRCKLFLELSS
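System: CHO-derived RD-HGA16 cells with stable Gα16 and human TAAR1. Times: 17-24 h plating, Fluo-8 75 min 37 °C, 30 min RT. Measured by: calcium-sensitive Fluo-8 signal, excitation 470-495, emission 515-575 nm. Read-out basis: % activation relative to PEA EC100 response. Control set: DMSO and PEA EC100. Repeats: no replicates (n 1).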
CHO parental Ca: counter-screen for OX1R antagonists: effect in parental CHO cells; parental CHO-K1, ATP-induced calcium, Fluo-8 fluorescence; inhibition, % at 5.6 µM; AID 463079; 0.63% of 330,000 active;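 active means inhibition above that plate's mean sample inhibition plus 3 SD, cut at about 26% in these data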;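 further: 0% = ATP-challenged DMSO wells and 100% = DMSO wells without ATP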
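Assay system: parental CHO cells; Read-out basis: percent inhibition of ATP-evoked calcium rise, normalized to controls; Benchmarks: ATP and no-ATP DMSO wells; Compound dosing: single nominal dose of 5.6 µM per compound; Signal: Fluo-8 calcium dye fluorescence; Also added: ATP as calcium-mobilizing challenge; Repeats: singlicate.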
OX1R antag-2: blocks the human orexin 1 receptor. CHO/OX1R cells, Fluo-8 calcium fluorescence, orexin A. inhibition, % at 5 µM. 0.43% of 330,000 active. AID 434989;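 active means inhibition above its plate's threshold, mean inhibition of all tested compounds on the plate plus 3 SD, cut at about 37% in these data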;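 further: 0% = orexin A challenge wells and 100% = SB-334867-A antagonist wells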
GPR7 antagonist: blocks human GPR7 receptor signaling; P48145; GPR7-expressing cells, fluorescence antagonist assay; inhibition, % at 4.4 µM; 1.1% of 290,000 active; AID 1861; in the data active means inhibition above about 16%, passing the limit was not always enough;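 further: cells stimulated with the agonist NPW; 0% = agonist with vehicle and 100% = vehicle without agonist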
Target sequence (P48145 whole entry, looked up): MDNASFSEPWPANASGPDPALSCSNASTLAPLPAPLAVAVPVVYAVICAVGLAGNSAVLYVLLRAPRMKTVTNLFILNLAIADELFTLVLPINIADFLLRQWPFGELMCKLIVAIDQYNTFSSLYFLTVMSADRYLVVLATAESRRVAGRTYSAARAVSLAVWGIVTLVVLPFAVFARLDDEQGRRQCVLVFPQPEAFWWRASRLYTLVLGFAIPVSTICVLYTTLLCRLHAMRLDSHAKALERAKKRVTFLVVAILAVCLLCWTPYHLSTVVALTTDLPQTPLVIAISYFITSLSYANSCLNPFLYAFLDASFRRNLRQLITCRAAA
TAAR1 antagonist: antagonists of human TAAR1. Q96RJ0. CHO RD-HGA16 TAAR1, Fluo-8 calcium fluorescence, antagonist. inhibition, % at 3 µM. 1.5% of 360,000 active;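 active means inhibition above a per-plate cutoff, the mean inhibition of test compounds on that plate plus 3 SD, cut at about 49% in these data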;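 further: 0% = DMSO plus EC80 beta-PEA response and 100% = DMSO alone without agonist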
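Test system – hTAAR1-expressing CHO RD-HGA16 cells, Gα16-coupled · Also added – β-PEA at EC80 concentration, post-compound challenge · Compound – 3 µM, single point · Incubation – dye loading 75 min at 37 °C, then 30 min room temperature · Measured by – Fluo-8 intracellular calcium dye fluorescence, real-time kinetic reads · Benchmarks – vehicle and agonist controls · Replicates – singlicate, one well per test compound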
* hit, by the source's call; · = not tested or not shown. In the library only some 4.6% were active in any assay of this set; here they are far more common.

SMILES	OX1R antag-1	TAAR1 agonist	CHO parental Ca	OX1R antag-2	GPR7 antagonist	TAAR1 antagonist
Oc1ccc(Nc2nc3ccccc3nc2Nc2ccc(O)cc2)cc1	23.4	·	35.0*	7.5	6.0	·
COc1cccc(CNC(=O)CCC(=O)N2CC(C)Oc3ccccc32)c1OC (configuration not stated)	8.5	1.8	-5.8	-14.3	-9.3	-1.3
CN(C)c1ncnc2sc(-c3ccccc3)cc12	64.1*	1.0	-16.0	-22.6	-11.7	-8.1
O=C(NC1CCCC1)c1ccc2nc(-c3ccco3)c(-c3ccco3)nc2c1	63.0*	·	-6.6	-11.7	-12.3	·
N/C(=N\O)c1ccc([N+](=O)[O-])s1	46.9*	5.2	-2.4	-8.4	-6.3	0.8
Cc1cccc(NC(=O)c2ccc(Cl)c(S(=O)(=O)N3CCc4ccccc43)c2)n1	34.5*	2.2	-13.7	27.2	·	15.7
Fc1ccc([C@@H]2CCNC[C@H]2COc2ccc3c(c2)OCO3)cc1	9.5	20.2	-4.5	13.8	31.8*	5.1
CC1(C)CC(N=c2cc(-c3ccccc3)oc3ccc(Cl)cc23)CC(C)(C)N1	·	1.1	·	·	-13.6	6.4
c1ccc(CNc2nc(NCc3ccccc3)c3ccccc3n2)cc1	6.7	·	74.9*	89.3*	74.1*	·
Cc1ccc(CNc2nc(C)nc3sc4c(c23)CCC4)cc1	17.0	-2.2	2.4	-11.3	20.0	16.8
COc1cc(CNCCc2c[nH]c3ccccc23)ccc1OCc1ccccc1F	7.1	9.3	6.3	12.3	23.7	-15.9
COC(=O)c1ccc(NC(=S)NC(=O)c2c(-c3ccccc3)noc2C)cc1	23.7	2.9	-10.5	-18.7	-5.5	0.0
Cc1cc(C)c(S(=O)(=O)c2ccccc2C)c(SCC(C)C)n1	16.1	9.4	56.9*	27.2	-7.1	-2.5
CCOC(=O)C1(Cc2ccc(OC)cc2)CCN(S(C)(=O)=O)CC1	16.4	5.6	-7.1	-16.1	-2.2	-11.5
CC1(C(=O)NCCc2c[nH]c3ccccc23)CCN1Cc1ccccc1OC(F)F (configuration not stated)	·	1.0	·	·	·	21.0
C=CCn1c(SCC(=O)c2cc(C)n(C(C)COC)c2C)nc2sc(C)c(C)c2c1=O (configuration not stated)	10.4	10.0	35.9*	-6.0	-6.9	24.1
CCC(C)(C)NC(=O)C(c1ccc(OC)cc1)N(C(=O)CCC(=O)Nc1cc(C)on1)c1ccc(OC)c(OC)c1 (configuration not stated)	1.9	4.5	-20.2	-35.0	0.7	-10.2
O=C(CN(C(=O)C1CSC(=O)C1)c1cccc(F)c1)NC1CCCC1 (configuration not stated)	20.3	1.6	-10.5	-4.8	-0.9	17.1
NC(=O)CSc1nc2ccccc2c(=O)n1Cc1ccco1	20.9	2.4	-11.1	-14.3	-10.6	-4.1
Cn1c(SCC(=O)NNC(=O)c2ccccc2O)nnc1-c1ccccc1	24.8	-2.0	-7.0	-21.1	-3.6	-11.7
Cc1[nH]c2ccccc2c1C(=O)CN1C(=O)NC2(CC(C)CC(C)(C)C2)C1=O (configuration not stated)	19.5	17.0	-7.1	-2.5	18.6*	53.4*
CCOC(=O)CCc1c(C)c2c(C)nn(-c3ccccc3)c2[nH]c1=O	14.0	0.7	-2.8	-31.5	-16.9	2.4
Cc1cccc(CNc2ccc(C(CC(N)=O)NC(=O)Cc3cccc4ccccc34)cc2[N+](=O)[O-])c1 (configuration not stated)	11.3	4.3	-2.5	-23.9	·	-9.3
Nc1nccc(/C=C/c2c(F)cccc2Cl)n1	27.9	-0.6	-12.2	-24.0	5.4	-4.6
Cc1occc1-c1nnc(-c2cc([N+](=O)[O-])cc([N+](=O)[O-])c2)o1	59.1*	11.4	-15.8	-20.2	-1.5	-4.2
SMILES	OX1R antag-1	TAAR1 agonist	CHO parental Ca	OX1R antag-2	GPR7 antagonist	TAAR1 antagonist
Cc1ccc(C(=O)NC(=S)NCc2ccccc2)cc1	11.2	2.3	-12.8	-25.3	-18.6	-7.2
COc1cc(/C=N/NC(=O)c2nnn(-c3nonc3N)c2C(C)C)ccc1OCc1ccc(F)cc1	7.9	1.0	48.8*	34.9	6.8	7.5
Cc1ccc(NC(=O)c2c(F)cccc2Cl)cc1S(=O)(=O)N1CCOCC1	1.7	6.5	-7.3	-6.6	·	13.5
Oc1ccc(CNCC2COc3ccccc3O2)cc1 (configuration not stated)	19.4	37.7*	-6.9	-14.3	1.7	-1.4
COCCN(C(=O)c1csnn1)C(C(=O)NC1CCCCC1)c1ccc(C)cc1 (configuration not stated)	11.5	-2.8	-14.8	-16.7	-5.7	-0.7
Cc1ccc(CNC(=O)c2ccc(N(C)S(=O)(=O)c3ccccc3)cc2)cc1	13.7	6.1	-15.8	-8.5	-1.5	-24.4
O=C(CNC(=O)c1ccccc1Br)N/N=C\c1cc([N+](=O)[O-])cc(Br)c1O	52.7*	8.9	0.5	-0.2	-0.2	-22.6
Cc1ccccc1OCC(=O)Nc1ccc(C)c(S(=O)(=O)N2CCCCCC2)c1	37.2	0.0	7.6	-19.3	·	49.0*
CCn1nc(C)cc1-c1nnc(Sc2ncc([N+](=O)[O-])s2)n1C	52.2*	9.5	23.7	8.4	-1.4	16.3
O=C(O)c1cccc2c1C(=O)c1ccc(-c3ccc(F)cc3OCc3ccccc3)cc1S2(=O)=O	0.3	·	-14.5	-17.1	·	·
COc1ccc(NC(=O)CCNC(=O)c2ccc([N+](=O)[O-])cc2)cc1S(=O)(=O)N1CCCCC1	·	-0.1	·	·	·	-33.8
COc1cc(CNCCCN2CCOCC2)cc(Br)c1OCc1ccc(Cl)cc1	6.2	12.6	-3.3	0.2	58.8*	2.0
CC1=CC(C)[C@H](/C=N/n2c(=O)[nH]c3c([nH]c4ccc(Br)cc43)c2=O)C(C)C1 (some centres not stated)	8.1	1.8	-1.9	-12.7	-13.0	10.6
CCOc1ccc(NC(=O)CN2C(=O)S/C(=C/c3cccn3C)C2=O)cc1	44.2	2.9	-10.8	-1.4	0.0	15.6
COCCn1c(SCC(=O)N2CCCCC2)nc2c(c1=O)SC(C)C2 (configuration not stated)	14.7	-0.8	100.2*	-20.9	-1.9	6.9
CC(CCn1cccn1)NC(=O)c1cc(COc2ccc(F)cc2F)on1 (configuration not stated)	8.2	12.7	-10.1	-30.7	6.2	-4.1
O=C(Nc1nnc(C2CC2)s1)c1ccc(Cl)c(S(=O)(=O)N2CCc3ccccc3C2)c1	29.8	9.9	-0.1	9.5	-5.4	57.1*
N#Cc1nc(Cc2ccccc2)oc1NCc1ccccc1Cl	32.2	0.5	35.6*	21.9	10.1	34.5
CC(C)Cn1c(SCC(N)=O)nnc1-c1cccc(S(=O)(=O)N2CCOCC2)c1	0.5	2.9	-0.7	-7.2	·	-3.5
CC1CC(C)(C)CC2(C1)NC(=O)N(CC(=O)OCc1ccc(Br)cc1)C2=O (configuration not stated)	-3.5	41.3*	-9.9	-30.8	·	22.7
OCCNc1ncnc2c1cnn2Cc1ccccc1	·	1.6	·	·	-8.6	6.7
